Reference: ChEMBL document CHEMBL1649111, “Restoration of susceptibility of intracellular methicillin-resistant Staphylococcus aureus to beta-lactams: comparison of strains, cells, and antibiotics” (Antimicrob Agents Chemother, 2008)
Values after ≈ are worked out from the molar mass of the structure shown.

Legend:
Staphylococcus aureus [1] = assay: Bacteriostatic activity against intracellular hospital acquired methicillin-resistant Staphylococcus aureus ATCC 33591 infected in activated human THP-1 cells assessed as decrease in bacterial growth after 24 hrs at pH 7.4; type: functional
Procedure, shortened: (§1)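 THP-1 cells activated by 24-h culture with phorbol myristate acetate 2 mg/liter, then infected like unactivated THP-1. Cloxacillin dose range in mg/liter for 24 h. CFU per mg cell protein relative to the original inoculum, n = 3. Emin and Emax extrapolated from a Hill fit (slope 1), with EC50 as total drug; static concentration by graphical interpolation.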

Staphylococcus aureus [2] = assay: Antimicrobial activity against hospital acquired methicillin-resistant Staphylococcus aureus N4120032 obtained from wound infection opf patient infected in human THP-1 cells assessed as decrease in bacterial growth after 24 hrs at pH 5.5; type: functional, organism-based; conditions: N4120032, THP-1, 24 h
Procedure, shortened: (§2)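 Bacteria phagocytosed by unactivated human THP-1 macrophages, then incubated 24 h with extracellular antibiotic at about 0.01× to 100× the pH 5.5 broth MIC. CFU per mg cell protein counted against the original inoculum, n = 3. A Hill-equation fit (slope factor 1) gave Emin and Emax, extrapolated to infinitely low and high concentration, and EC50. Static concentration was graphically interpolated.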

Staphylococcus aureus [3] = assay: Antimicrobial activity against hospital acquired methicillin-resistant Staphylococcus aureus N4120210 obtained from urinary tract infection of patient infected in human THP-1 cells assessed as decrease in bacterial growth after 24 hrs at pH 5.5; type: functional, organism-based; conditions: N4120210, THP-1, Urine
Procedure, shortened: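 THP-1 macrophages were infected, then incubated 24 h with cloxacillin at extracellular concentrations from about 0.01× to 100× the MIC measured in broth at pH 5.5, with gentamicin 0.5 mg/liter to block extracellular growth. CFU per mg cell protein were counted as change from the original inoculum (n = 3). A Hill-equation fit gave Emax, EC50 (multiples of MIC) and static concentration.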

THP-1 = assay: Ratio of intracellular to extracellular drug level in human THP1 cells at 250 mg/L after 24 hrs; type: ADME, cell-based; conditions: thp-1, 24 h
Procedure, shortened: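 THP-1 cells incubated 24 h at 250 mg/liter extracellular drug. Cell lysates assayed microbiologically with MSSA ATCC 25923; content expressed per mg total protein. Cellular/extracellular ratio calculated assuming cell volume of 5 μl per mg protein.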

Staphylococcus aureus [4] = assay: Antimicrobial activity against constitutive beta-lactamase negative methicillin-resistant Staphylococcus aureus COL NRS100 infected in human THP-1 cells assessed as increase in bacterial count from original inoculum at low compound concentration after 24 hrs at pH 5.5; type: functional; procedure, shortened: as §2
Staphylococcus aureus [5] = assay: Antimicrobial activity against intracellular beta-lactamase negative methicillin-susceptible Staphylococcus aureus ATCC 25923 infected in activated human THP-1 cells assessed as decrease in bacterial growth after 24 hrs at pH 7.4; type: functional, organism-based; conditions: ATCC 25923, THP-1, 24 h; procedure, shortened: as §1
Staphylococcus aureus [6] = assay: Antimicrobial activity against hospital acquired methicillin-resistant and vancomycin-intermediate Staphylococcus aureus NRS126 obtained from bloodstream infection of patient infected in human THP-1 cells assessed as decrease in bacterial count from original inoculum at high compound concentration after 24 hrs at pH 5.5; type: functional; procedure, shortened: as §2
Staphylococcus aureus [7] = assay: Antimicrobial activity against intracellular beta-lactamase negative methicillin-susceptible Staphylococcus aureus ATCC 25923 infected in human keratinocytes assessed as increase in bacterial count from original inoculum at low compound concentration after 24 hrs at pH 7.4; type: functional
Procedure, shortened: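 Primary human skin keratinocytes or Calu-3 bronchial epithelial cells infected with MSSA ATCC 25923 at 5 × 10⁷ to 1 × 10⁸ bacteria/ml, 2 h internalization. Postphagocytosis inoculum 1.5 × 10⁶ to 3.0 × 10⁶ CFU/mg protein. Cloxacillin concentration range for 24 h; CFU/mg protein change vs. inoculum (n = 3). Hill fit gives Emin/Emax; static concentration by graphical interpolation.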

Staphylococcus aureus [8] = assay: Antimicrobial activity against hospital acquired methicillin-resistant and vancomycin-intermediate Staphylococcus aureus NRS126 obtained from patient with bloodstream infection by broth microdilution method at pH 5.5; type: functional
Staphylococcus aureus [9] = assay: (§3) Antimicrobial activity against hospital acquired methicillin-resistant Staphylococcus aureus N4120210 obtained from urinary tract infection of patient infected in human THP-1 cells assessed as decrease in bacterial count from original inoculum at high compound concentration after 24 hrs at pH 5.5; type: functional, Urine; procedure, shortened: as §2
Staphylococcus aureus [10] = assay: as §3, with “Panton-valentine leukocidin positive community” for “hospital”, “N4090440” for “N4120210”, “wound” for “urinary tract”, “increase” for “decrease”, “low” for “high”; type: functional; procedure, shortened: as §2
Staphylococcus aureus [11] = assay: Antimicrobial activity against animal acquired methicillin-resistant Staphylococcus aureus N7112046 infected in human THP-1 cells assessed as decrease in bacterial count from original inoculum at high compound concentration after 24 hrs at pH 5.5; type: functional; procedure, shortened: as §2
Staphylococcus aureus [12] = assay: Bacteriostatic activity against constitutive beta-lactamase negative methicillin-resistant Staphylococcus aureus COL NRS100 infected in human THP-1 cells assessed as decrease in bacterial growth after 24 hrs at pH 5.5; type: functional
Procedure, shortened: (§4)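 Human THP-1 macrophages infected with each S. aureus strain. Cloxacillin added extracellularly at about 0.01× to 100× the broth MIC measured at pH 5.5, with gentamicin 0.5 mg/liter to stop extracellular growth. Incubated 24 h. CFU counted per mg cell protein as change from the post-phagocytosis inoculum, n = 3. Emin, Emax and EC50 from a Hill fit; static concentration by graphical interpolation.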

Staphylococcus aureus [13] = assay: Bacteriostatic activity against intracellular beta-lactamase negative methicillin-susceptible Staphylococcus aureus ATCC 25923 infected in activated human THP-1 cells assessed as decrease in bacterial growth after 24 hrs at pH 7.4; type: functional; procedure, shortened: as §1
Staphylococcus aureus [14] = assay: Antimicrobial activity against intracellular hospital acquired methicillin-resistant Staphylococcus aureus ATCC 33591 infected in human keratinocytes assessed as decrease in bacterial growth after 24 hrs at pH 7.4; type: functional, organism-based; conditions: ATCC 33591, 24 h
Procedure, shortened: (§5)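 Primary human skin keratinocytes or Calu-3 bronchial epithelial cells, given an inoculum of 5 × 10⁷ to 1 × 10⁸ bacteria/ml and 2 h for internalization. Post-phagocytosis load 1.5 × 10⁶ to 3.0 × 10⁶ CFU per mg cell protein. Cloxacillin dose range in mg/liter for 24 h, n = 3. Hill-derived Emin, Emax and EC50; static concentration interpolated.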

Staphylococcus aureus [15] = assay: Bacteriostatic activity against hospital acquired methicillin-resistant Staphylococcus aureus ATCC 33591 infected in human THP-1 cells assessed as decrease in bacterial growth after 24 hrs at pH 5.5; type: functional; procedure, shortened: as §4
Staphylococcus aureus [16] = assay: Antimicrobial activity against hospital acquired methicillin-resistant and vancomycin-intermediate Staphylococcus aureus NRS18 obtained from wound, skin and soft tissue infection of patient infected in human THP-1 cells assessed as decrease in bacterial growth after 24 hrs at pH 5.5; type: functional, organism-based; conditions: NRS18, THP-1, 24 h; procedure, shortened: as §2
Staphylococcus aureus [17] = assay: Antimicrobial activity against constitutive beta-lactamase negative methicillin-resistant Staphylococcus aureus COL NRS100 infected in human THP-1 cells assessed as decrease in bacterial count from original inoculum at high compound concentration after 24 hrs at pH 5.5; type: functional; procedure, shortened: as §2
Staphylococcus aureus [18] = assay: Antimicrobial activity against hospital acquired methicillin-resistant and vancomycin-intermediate Staphylococcus aureus NRS126 obtained from patient with bloodstream infection by broth microdilution method at pH 7.4; type: functional
Procedure, shortened: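 Minimal inhibitory concentration by broth microdilution at pH 7.4, read in mg/liter. The MRSA genotype was confirmed by mecA PCR, and the SCCmec subgroup was assigned by multiplex PCR.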

Staphylococcus aureus [19] = assay: Antimicrobial activity against intracellular beta-lactamase negative methicillin-susceptible Staphylococcus aureus ATCC 25923 infected in human Calu3 cells assessed as decrease in bacterial count from original inoculum at high compound concentration after 24 hrs at pH 7.4; type: functional, Calu-3; procedure, shortened: as §5

SMILES: Cc1onc(-c2ccccc2Cl)c1C(=O)N[C@@H]1C(=O)N2[C@@H]1SC(C)(C)[C@@H]2C(=O)O [CLOXACILLIN]
- Activity (Staphylococcus aureus [1]): 1 mg/L
- EC50 (Staphylococcus aureus [2]): 9.26 ×MIC
- EC50 (Staphylococcus aureus [3]): 8.51 ×MIC
- Ratio (THP-1): 0.28
- log10cfu (Staphylococcus aureus [4]): 2.42
- EC50 (Staphylococcus aureus [5]): 0.43 µg/mL (≈ 0.986 µM)
- log10cfu (Staphylococcus aureus [6]): 0.69
- log10cfu (Staphylococcus aureus [7]): 2.64
- MIC (Staphylococcus aureus [8]): 0.06 µg/mL (≈ 0.138 µM)
- log10cfu (Staphylococcus aureus [9]): 0.63
- log10cfu (Staphylococcus aureus [10]): 2.51
- log10cfu (Staphylococcus aureus [11]): 0.72
- Activity (Staphylococcus aureus [12]): 8.31 ×MIC
- Activity (Staphylococcus aureus [13]): 1.3 mg/L
- EC50 (Staphylococcus aureus [14]): 0.39 µg/mL (≈ 0.895 µM)
- Activity (Staphylococcus aureus [15]): 17.8 ×MIC
- EC50 (Staphylococcus aureus [16]): 3.96 ×MIC
- log10cfu (Staphylococcus aureus [17]): 0.78
- MIC (Staphylococcus aureus [18]): 16 µg/mL (≈ 36.7 µM)
- log10cfu (Staphylococcus aureus [19]): 0.99
